Measured values published in ChEMBL document CHEMBL1671656, “Light-microscopic immunocytochemistry for gentamicin and its use for studying uptake of the drug in kidney” (Antimicrob Agents Chemother, 2009).

Experiments:
Format in all cases: ADME, organism-based
Set-up in all cases: dose 16 mg/kg, route intravenous
Conditions in all cases: in vivo; call rule not given here
[1] = Drug uptake in Wistar rat kidney proximal tubule S2 obtained after tissue digestion with 0.04% protease digestion for 2 hrs mins at 4 or 16 mg/kg, iv after 12 hrs post dose by light-microscopic immunocytochemistry
In short: (§1)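 Male Wistar rats (200–250 g) received a single tail-vein gentamicin dose (3 per time group), with saline-injected rats as controls. Under pentobarbital, rats were perfused with PBS, then 2% glutaraldehyde in 10 mM phosphate (pH 7.2), and kidneys postfixed overnight at 4°C. Paraffin sections (5 μm) were treated with 6% H₂O₂, 1.0% NaBH₄ and 1 N HCl, then protease at 30°C. Staining used rabbit anti-GM serum 1:5,000 (overnight, 4°C), then HRP anti-rabbit IgG with DAB.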

[2] = Drug uptake in Wistar rat kidney proximal tubule S1 obtained after tissue digestion with 0.04% protease digestion for 2 hrs mins at 4 or 16 mg/kg, iv after 12 hrs post dose by light-microscopic immunocytochemistry; in short: as §1
[3] = Drug uptake in Wistar rat kidney proximal tubule […] cells obtained after tissue digestion with 0.04% protease digestion for 15 mins at 4 or 16 mg/kg, iv after 12 hrs post dose by light-microscopic immunocytochemistry; in short: as §1
[4] = Drug uptake in Wistar rat kidney collecting duct cells obtained after tissue digestion with 0.04% protease digestion for 15 mins at 4 or 16 mg/kg, iv after 12 hrs post dose by light-microscopic immunocytochemistry; in short: as §1
[5] = Drug uptake in cytoplasm of Wistar rat kidney distal tubule cells obtained after tissue digestion with 0.04% protease digestion for 15 mins at 4 or 16 mg/kg, iv after 12 hrs post dose by light-microscopic immunocytochemistry; in short: as §1
[6] = Drug uptake in Wistar rat Kidney endothelium cells obtained after tissue digestion with 0.04% protease digestion for 2 hrs mins at 4 or 16 mg/kg, iv after 1 hrs post dose by light-microscopic immunocytochemistry; in short: as §1
[7] = Drug uptake in Wistar rat Kidney endothelium cells obtained after tissue digestion with 0.04% protease digestion for 15 mins to 60 mins at 4 or 16 mg/kg, iv after 1 hrs post dose by light-microscopic immunocytochemistry; in short: as §1
[8] = Drug uptake in Wistar rat Kidney endothelium cells obtained after tissue digestion with 0.04% protease digestion for 15 mins to 2 hrs mins at 4 or 16 mg/kg, iv after 12 hrs post dose by light-microscopic immunocytochemistry; in short: as §1
[9] = Drug uptake in Wistar rat Kidney glomeruli cells obtained after tissue digestion with 0.04% protease digestion for 15 mins to 2 hrs mins at 4 or 16 mg/kg, iv after 12 hrs post dose by light-microscopic immunocytochemistry; in short: as §1
[10] = Drug uptake in Wistar rat Kidney Henle's loop cells obtained after tissue digestion with 0.04% protease digestion for 15 mins to 2 hrs mins at 4 or 16 mg/kg, iv after 12 hrs post dose by light-microscopic immunocytochemistry; in short: as §1
[11] = Drug uptake in Wistar rat kidney collecting duct cells obtained after tissue digestion with 0.04% protease digestion for 30 mins at 4 or 16 mg/kg, iv after 12 hrs post dose by light-microscopic immunocytochemistry; in short: as §1
[12] = Drug uptake in Wistar rat kidney collecting duct cells obtained after tissue digestion with 0.04% protease digestion for 2 hrs at 4 or 16 mg/kg, iv after 12 hrs post dose by light-microscopic immunocytochemistry; in short: as §1
[13] = Drug uptake in cytoplasm of Wistar rat kidney distal tubule cells obtained after tissue digestion with 0.04% protease digestion for 2 hrs at 4 or 16 mg/kg, iv after 12 hrs post dose by light-microscopic immunocytochemistry; in short: as §1
[14] = Drug uptake in nuclei of Wistar rat kidney distal tubule cells obtained after tissue digestion with 0.04% protease digestion for 15 mins at 4 or 16 mg/kg, iv after 12 hrs post dose by light-microscopic immunocytochemistry; in short: as §1

## GENTAMICIN
[1]
  Drug uptake: Active
[2]
  Drug uptake: Active
[3]
  Drug uptake: Not Active
[4]
  Drug uptake: Active
[5]
  Drug uptake: Active
[6]
  Drug uptake: Not Active
[7]
  Drug uptake: Active
[8]
  Drug uptake: Not Active
[9]
  Drug uptake: Not Active
[10]
  Drug uptake: Not Active
[11]
  Drug uptake: Active
[12]
  Drug uptake: Not Active
[13]
  Drug uptake: Not Active
[14]
  Drug uptake: Active
